Measurements reported in ChEMBL document CHEMBL5705891, “Small-molecule kinase inhibitors provide insight into Mps1 cell cycle function” (Nat Chem Biol, 2010).
The source made the active and inactive calls. No cut-off for these calls is given here.

Key:
[1] = biological target: Serine/threonine-protein kinase 24 (Homo sapiens) (UniProt Q9Y6E0); test: Inhibition of MST3 (unknown origin) assessed as residual enzyme activity at 10 uM by Ambit kinase binding assay relative to control
[2] = biological target: Receptor-interacting serine/threonine-protein kinase 4 (Homo sapiens) (UniProt P57078); test: Inhibition of RIPK4 (unknown origin) assessed as residual enzyme activity at 10 uM by Ambit kinase binding assay relative to control
[3] = biological target: Calcium/calmodulin-dependent protein kinase kinase 2 (Homo sapiens) (UniProt Q96RR4); test: Inhibition of CAMKK2 (unknown origin) assessed as residual enzyme activity at 10 uM by Ambit kinase binding assay relative to control
[4] = biological target: Death-associated protein kinase 3 (Homo sapiens) (UniProt O43293); test: Inhibition of DAPK3 (unknown origin) assessed as residual enzyme activity at 10 uM by Ambit kinase binding assay relative to control
Chain of Death-associated protein kinase 3 (Homo sapiens) (O43293 whole entry, looked up): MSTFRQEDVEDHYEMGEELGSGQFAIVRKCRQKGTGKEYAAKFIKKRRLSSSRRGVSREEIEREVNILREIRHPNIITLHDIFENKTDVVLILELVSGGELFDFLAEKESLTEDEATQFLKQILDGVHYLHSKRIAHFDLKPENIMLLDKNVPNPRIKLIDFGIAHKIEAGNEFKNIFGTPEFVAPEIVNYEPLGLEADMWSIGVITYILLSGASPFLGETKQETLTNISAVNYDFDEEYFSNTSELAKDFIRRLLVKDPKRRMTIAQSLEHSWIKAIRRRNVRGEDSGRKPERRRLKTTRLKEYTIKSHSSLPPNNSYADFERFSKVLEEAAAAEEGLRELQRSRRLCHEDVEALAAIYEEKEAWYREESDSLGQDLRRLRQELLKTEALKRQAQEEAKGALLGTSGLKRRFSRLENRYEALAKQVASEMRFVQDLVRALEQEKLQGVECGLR

[5] = biological target: Serine/threonine-protein kinase 16 (Homo sapiens) (UniProt O75716); test: Inhibition of STK16 (unknown origin) assessed as residual enzyme activity at 10 uM by Ambit kinase binding assay relative to control
Chain of Serine/threonine-protein kinase 16 (Homo sapiens) (O75716 whole entry): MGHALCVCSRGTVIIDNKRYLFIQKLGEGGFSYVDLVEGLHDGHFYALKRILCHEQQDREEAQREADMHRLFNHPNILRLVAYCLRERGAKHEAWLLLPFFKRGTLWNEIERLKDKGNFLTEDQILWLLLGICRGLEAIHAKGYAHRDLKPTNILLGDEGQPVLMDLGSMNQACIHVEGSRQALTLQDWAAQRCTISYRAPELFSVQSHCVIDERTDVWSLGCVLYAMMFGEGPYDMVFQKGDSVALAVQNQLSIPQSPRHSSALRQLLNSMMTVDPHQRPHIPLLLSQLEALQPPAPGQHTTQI

[6] = biological target: Death-associated protein kinase 1 (Homo sapiens) (UniProt P53355); test: Inhibition of DAPK1 (unknown origin) assessed as residual enzyme activity at 10 uM by Ambit kinase binding assay relative to control
[7] = biological target: Bone morphogenetic protein receptor type-1B (Homo sapiens) (UniProt O00238); test: Inhibition of BMPR1B (unknown origin) assessed as residual enzyme activity at 10 uM by Ambit kinase binding assay relative to control
[8] = biological target: MAP kinase-interacting serine/threonine-protein kinase 2 (Homo sapiens) (UniProt Q9HBH9); test: Inhibition of MKNK2 (unknown origin) assessed as residual enzyme activity at 10 uM by Ambit kinase binding assay relative to control
Chain of MAP kinase-interacting serine/threonine-protein kinase 2 (Homo sapiens) (Q9HBH9 whole entry, looked up): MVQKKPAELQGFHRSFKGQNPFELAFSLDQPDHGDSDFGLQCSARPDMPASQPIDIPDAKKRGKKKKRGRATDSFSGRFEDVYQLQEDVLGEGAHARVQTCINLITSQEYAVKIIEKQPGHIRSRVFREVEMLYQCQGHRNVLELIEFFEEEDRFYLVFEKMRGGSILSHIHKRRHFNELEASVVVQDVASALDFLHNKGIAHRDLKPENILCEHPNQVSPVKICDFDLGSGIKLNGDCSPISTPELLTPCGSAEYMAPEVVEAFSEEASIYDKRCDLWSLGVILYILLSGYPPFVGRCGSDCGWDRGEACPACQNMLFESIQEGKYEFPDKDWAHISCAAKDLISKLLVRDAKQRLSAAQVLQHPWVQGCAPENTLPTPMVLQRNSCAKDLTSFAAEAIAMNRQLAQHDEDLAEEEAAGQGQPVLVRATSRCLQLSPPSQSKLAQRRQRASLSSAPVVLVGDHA

[9] = biological target: AP2-associated protein kinase 1 (Homo sapiens) (UniProt Q2M2I8); test: Inhibition of AAK1 (unknown origin) assessed as residual enzyme activity at 10 uM by Ambit kinase binding assay relative to control
Chain of AP2-associated protein kinase 1 (Homo sapiens) (Q2M2I8 whole entry, looked up): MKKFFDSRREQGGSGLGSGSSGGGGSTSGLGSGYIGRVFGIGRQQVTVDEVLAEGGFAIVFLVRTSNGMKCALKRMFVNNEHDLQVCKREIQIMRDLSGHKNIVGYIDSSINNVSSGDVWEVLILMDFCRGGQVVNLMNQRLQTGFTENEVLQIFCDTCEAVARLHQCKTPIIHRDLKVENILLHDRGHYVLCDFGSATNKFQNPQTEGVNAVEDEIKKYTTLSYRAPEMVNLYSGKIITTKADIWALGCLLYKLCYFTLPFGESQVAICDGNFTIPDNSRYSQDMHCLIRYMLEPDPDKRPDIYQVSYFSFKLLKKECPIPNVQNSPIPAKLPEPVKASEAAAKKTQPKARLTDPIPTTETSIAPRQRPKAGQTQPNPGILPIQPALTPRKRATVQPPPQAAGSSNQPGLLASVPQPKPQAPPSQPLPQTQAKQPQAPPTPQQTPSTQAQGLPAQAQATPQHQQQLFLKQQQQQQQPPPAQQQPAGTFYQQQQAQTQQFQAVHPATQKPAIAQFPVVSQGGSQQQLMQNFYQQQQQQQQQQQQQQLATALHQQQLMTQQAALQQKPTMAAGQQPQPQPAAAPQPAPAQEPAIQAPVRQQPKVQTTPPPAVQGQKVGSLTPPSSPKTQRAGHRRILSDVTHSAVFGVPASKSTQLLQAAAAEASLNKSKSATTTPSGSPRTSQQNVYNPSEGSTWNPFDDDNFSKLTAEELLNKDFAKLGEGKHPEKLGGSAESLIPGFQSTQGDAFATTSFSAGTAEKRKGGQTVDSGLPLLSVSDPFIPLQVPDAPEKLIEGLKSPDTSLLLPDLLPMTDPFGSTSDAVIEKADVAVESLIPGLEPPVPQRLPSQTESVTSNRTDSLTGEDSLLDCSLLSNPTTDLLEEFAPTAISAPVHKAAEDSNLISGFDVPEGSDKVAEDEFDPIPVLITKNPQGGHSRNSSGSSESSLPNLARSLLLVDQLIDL

[10] = biological target: Death-associated protein kinase 2 (Homo sapiens) (UniProt Q9UIK4); test: Inhibition of DAPK2 (unknown origin) assessed as residual enzyme activity at 10 uM by Ambit kinase binding assay relative to control
Chain of Death-associated protein kinase 2 (Homo sapiens) (Q9UIK4 whole entry, looked up): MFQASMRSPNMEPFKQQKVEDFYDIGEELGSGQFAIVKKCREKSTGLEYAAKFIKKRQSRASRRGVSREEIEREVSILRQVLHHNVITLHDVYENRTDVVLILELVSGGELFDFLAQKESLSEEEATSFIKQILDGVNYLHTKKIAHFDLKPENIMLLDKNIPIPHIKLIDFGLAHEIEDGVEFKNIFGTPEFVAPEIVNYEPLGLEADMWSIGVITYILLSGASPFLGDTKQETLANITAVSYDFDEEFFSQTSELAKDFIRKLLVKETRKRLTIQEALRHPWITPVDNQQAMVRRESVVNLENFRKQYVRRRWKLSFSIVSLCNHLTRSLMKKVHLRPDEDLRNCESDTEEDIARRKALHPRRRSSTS

[11] = biological target: Serine/threonine-protein kinase pim-3 (Homo sapiens) (UniProt Q86V86); test: Inhibition of PIM3 (unknown origin) assessed as residual enzyme activity at 10 uM by Ambit kinase binding assay relative to control
U2OS [12] = test: Induction of aneuploidy in UTRM10 cells (unknown origin) expressing LAP-tagged Mps1 M602Q mutant at 5 uM treated for 48 hrs by FACS analysis; type: functional, cell-based
Method in brief: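 UTRM10 cells expressing RNAi-resistant LAP-Mps1 WT or M602Q were treated with compound or DMSO for 48 h, then DNA content was analysed by FACS.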

[13] = biological target: Ribosomal protein S6 kinase alpha-1 (Homo sapiens) (UniProt Q15418); test: Inhibition of RPS6KA1 kinase domain 1 (unknown origin) assessed as residual enzyme activity at 10 uM by Ambit kinase binding assay relative to control
Chain of Ribosomal protein S6 kinase alpha-1 (Homo sapiens) (Q15418 whole entry, the tested form may be a part): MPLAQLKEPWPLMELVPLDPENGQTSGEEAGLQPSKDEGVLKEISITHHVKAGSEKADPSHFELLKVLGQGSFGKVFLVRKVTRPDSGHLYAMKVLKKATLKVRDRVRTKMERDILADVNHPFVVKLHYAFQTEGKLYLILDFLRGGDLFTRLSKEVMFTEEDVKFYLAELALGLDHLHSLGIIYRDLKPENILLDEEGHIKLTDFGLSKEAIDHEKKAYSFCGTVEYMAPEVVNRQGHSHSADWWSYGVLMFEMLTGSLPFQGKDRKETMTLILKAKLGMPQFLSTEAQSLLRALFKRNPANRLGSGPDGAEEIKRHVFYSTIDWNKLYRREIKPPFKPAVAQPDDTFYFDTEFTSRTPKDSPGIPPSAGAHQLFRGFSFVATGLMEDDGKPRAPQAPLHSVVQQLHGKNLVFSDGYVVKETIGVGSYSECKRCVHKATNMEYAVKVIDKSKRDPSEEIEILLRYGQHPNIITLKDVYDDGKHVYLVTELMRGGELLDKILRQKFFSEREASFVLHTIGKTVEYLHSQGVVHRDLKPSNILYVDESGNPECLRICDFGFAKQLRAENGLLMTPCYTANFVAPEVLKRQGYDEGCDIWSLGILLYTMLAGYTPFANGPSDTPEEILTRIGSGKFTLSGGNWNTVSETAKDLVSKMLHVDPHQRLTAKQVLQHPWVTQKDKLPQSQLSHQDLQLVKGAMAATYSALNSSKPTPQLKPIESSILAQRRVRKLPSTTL

[14] = biological target: Insulin-like growth factor 1 receptor (Homo sapiens, UniProt P08069); test: Inhibition of IGF1R (unknown origin) assessed as residual enzyme activity at 10 uM by Ambit kinase binding assay relative to control
Focal adhesion kinase 1 = Focal adhesion kinase 1 (Homo sapiens, UniProt Q05397); test: Binding affinity to FAK (unknown origin) assessed as dissociation constant by Ambit kinase binding assay
U2OS [15] = test: Effect on thymidine-treated human U2OS cell populations after two cell doubling at 10 uM incubated for 4 hrs followed by thymidine release by immunofluorescence imaging analysis; type: functional, cell-based
HCT-116 [16] = test: Induction of aneuploidy in human HCT-116 cells at 10 uM incubated for 4 days by FACS analysis; type: functional, cell-based; conditions: time 4.0 day
Method in brief: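 HCT116 cells were treated with 10 μM compound or DMSO vehicle for the indicated times up to 96 h, then DNA content was profiled by flow cytometry.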

U2OS [17] = test: Antiproliferative activity against human U2OS cells at 10 uM incubated for 4 days by Syto60 staining based assay; type: functional, cell-based; conditions: time 4.0 day
Method in brief: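 Proliferation read by Syto60 nucleic acid stain fluorescence (excitation 635 nm, emission 695 nm) after treatment for up to 96 h. Each time point normalized to its DMSO control. Mean ± SD from 4 independent experiments. Cells kept at 37°C, 5% CO2 in 10% FBS-supplemented medium.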

HeLa = test: Antiproliferative activity against human HeLa cells assessed as loss of clonal survival upto 10 uM incubated for 10 days by crystal violet staining based assay; type: functional, cell-based; conditions: time 10.0 day
Method in brief: (§1)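 Colony outgrowth: cells plated at 200 cells per 60-mm dish, exposed to compound or DMSO vehicle and stained with crystal violet after 10 days. HCT116 grown in McCoy's 5A; A549 and HeLa in DMEM; hTERT-RPE1 in DMEM/F-12. All media had 10% FBS and penicillin/streptomycin, 37°C, 5% CO2. Quantified from 3 independent experiments, mean + SD, Student's t test.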

U2OS [18] = test: Induction of multipolar anaphases in thymidine-treated human U2OS cells expressing H2B-GFP and Plk4 overexpression measured for 30 mins by time lapse imaging analysis; type: functional, cell-based
Method in brief: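 Doxycycline-inducible Plk4 U2OS cells expressing H2B-GFP were blocked with thymidine for 18 hrs and released into doxycycline (2 μg·ml⁻¹) for 10 hrs. A second 18-hr thymidine block followed, then release for 6 hrs before 5 μM inhibitor, with or without Plk4 induction. Cells were imaged by time-lapse at 37°C, 5% CO₂, timed from NEBD, and bipolar versus multipolar anaphases were scored. Values are mean ± SD of 3 independent experiments.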

[19] = biological target: Tyrosine-protein kinase receptor UFO (Homo sapiens) (UniProt P30530); test: Inhibition of AXL (unknown origin) assessed as residual enzyme activity at 10 uM by Ambit kinase binding assay relative to control
Chain of Tyrosine-protein kinase receptor UFO (Homo sapiens) (P30530 whole entry): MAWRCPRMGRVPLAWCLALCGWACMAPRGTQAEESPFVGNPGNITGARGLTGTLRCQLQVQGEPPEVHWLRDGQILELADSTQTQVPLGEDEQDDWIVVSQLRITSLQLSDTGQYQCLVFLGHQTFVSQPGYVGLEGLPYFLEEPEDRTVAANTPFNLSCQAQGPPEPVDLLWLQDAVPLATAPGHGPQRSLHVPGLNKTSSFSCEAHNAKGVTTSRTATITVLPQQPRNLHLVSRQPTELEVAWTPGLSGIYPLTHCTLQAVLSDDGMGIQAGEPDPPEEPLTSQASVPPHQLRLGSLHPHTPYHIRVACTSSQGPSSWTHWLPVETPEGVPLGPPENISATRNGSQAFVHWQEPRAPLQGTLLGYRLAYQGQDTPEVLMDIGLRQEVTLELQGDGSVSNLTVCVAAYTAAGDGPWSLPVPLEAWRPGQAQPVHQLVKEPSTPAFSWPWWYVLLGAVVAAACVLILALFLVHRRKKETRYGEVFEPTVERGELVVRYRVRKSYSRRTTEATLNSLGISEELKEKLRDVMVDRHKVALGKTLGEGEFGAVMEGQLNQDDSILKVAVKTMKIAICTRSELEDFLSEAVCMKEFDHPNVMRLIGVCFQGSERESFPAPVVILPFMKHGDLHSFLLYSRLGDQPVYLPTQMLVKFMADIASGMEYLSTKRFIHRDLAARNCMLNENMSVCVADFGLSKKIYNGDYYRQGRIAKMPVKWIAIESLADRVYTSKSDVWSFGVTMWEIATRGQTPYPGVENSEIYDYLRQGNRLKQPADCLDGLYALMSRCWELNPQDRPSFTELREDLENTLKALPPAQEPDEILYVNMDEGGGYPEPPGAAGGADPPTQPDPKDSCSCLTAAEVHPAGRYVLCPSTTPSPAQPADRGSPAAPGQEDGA

[20] = biological target: Mitogen-activated protein kinase 3 (Homo sapiens) (UniProt P27361); test: Inhibition of ERK1 (unknown origin) assessed as residual enzyme activity at 10 uM by Ambit kinase binding assay relative to control
Chain of Mitogen-activated protein kinase 3 (Homo sapiens) (P27361 whole entry): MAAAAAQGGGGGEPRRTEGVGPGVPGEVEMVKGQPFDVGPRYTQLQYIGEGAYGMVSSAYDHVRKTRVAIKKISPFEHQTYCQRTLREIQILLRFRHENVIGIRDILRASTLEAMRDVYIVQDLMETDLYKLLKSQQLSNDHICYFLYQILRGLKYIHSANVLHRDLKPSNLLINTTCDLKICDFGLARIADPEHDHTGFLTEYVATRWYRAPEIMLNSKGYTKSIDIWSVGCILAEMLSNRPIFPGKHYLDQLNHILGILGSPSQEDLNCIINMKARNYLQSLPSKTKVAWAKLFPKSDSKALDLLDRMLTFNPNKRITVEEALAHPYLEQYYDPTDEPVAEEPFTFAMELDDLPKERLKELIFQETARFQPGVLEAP

HCT-116 [21] = test: Antiproliferative activity against human HCT-116 cells with p53-/- assessed as loss of clonal survival upto 10 uM incubated for 10 days by crystal violet staining based assay; type: functional, cell-based; conditions: time 10.0 day; method in brief: as §1
U2OS [22] = test: Reversal of nocodazole-induced mitotic arrest in human U2OS cells assessed as Ser10 phosphorylated Histone H3-positive 4c population at 10 uM incubated for 16 hrs by flow cytometry (reference value: 94 %); type: functional
[23] = biological target: Dual specificity protein kinase CLK1 (Homo sapiens, UniProt P49759); test: Binding affinity to CLK1 (unknown origin) assessed as dissociation constant by Ambit kinase binding assay
U2OS [24] = test: Reversal of paclitaxel-induced mitotic arrest in human U2OS cells assessed as accumulation of 4N phosphorylated Histone H3-negative cells incubated for 16 hrs by flow cytometry; type: functional, cell-based; conditions: dose 5-10 µM
TERT-RPE1 = test: Antiproliferative activity against hTERT-RPE1 cells at 10 uM incubated for 4 days by Syto60 staining based assay; type: toxicity, cell-based; conditions: human, tert-rpe1, 96 h, time 4 day

Chain of Serine/threonine-protein kinase 24 (Homo sapiens) (Q9Y6E0 whole entry, looked up): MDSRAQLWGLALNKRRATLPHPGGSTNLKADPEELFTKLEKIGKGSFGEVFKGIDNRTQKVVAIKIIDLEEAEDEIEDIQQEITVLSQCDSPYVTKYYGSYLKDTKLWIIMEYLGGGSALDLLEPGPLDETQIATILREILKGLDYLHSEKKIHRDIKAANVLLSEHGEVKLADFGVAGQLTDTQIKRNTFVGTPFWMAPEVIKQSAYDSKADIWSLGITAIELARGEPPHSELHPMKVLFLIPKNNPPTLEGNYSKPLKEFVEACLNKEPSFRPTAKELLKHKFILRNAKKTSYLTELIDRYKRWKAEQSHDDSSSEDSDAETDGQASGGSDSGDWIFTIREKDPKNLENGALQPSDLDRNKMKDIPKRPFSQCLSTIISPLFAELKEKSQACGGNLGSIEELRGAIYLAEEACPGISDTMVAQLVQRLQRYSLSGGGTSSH

SMILES: O=C1c2ccccc2-c2n[nH]c3cccc1c23
- Activity [1]: 1.8%
- Activity [2]: 2.2%
- Activity [3]: 26%
- Activity [4]: 3.2%
- Activity [5]: 1.4%
- Activity [6]: 1.4%
- Activity [7]: 5%
- Activity [8]: 1.9%
- Activity [9]: 2.6%
- Activity [10]: 4.1%
- Activity [11]: 14%

SMILES: COc1cc(N2CCC(O)CC2)ccc1Nc1cc(Nc2ccccc2S(=O)(=O)C(C)C)c2cc[nH]c2n1
- Activity (U2OS [12]): Active
- Activity [13]: 29%
- Activity [14]: 0.9%
- Kd (Focal adhesion kinase 1): 440 nM
- Activity (U2OS [15]): inactive
- Activity (HCT-116 [16]): Active
- Activity (U2OS [17]): Active
- Activity (HeLa): Active
- Activity (U2OS [18]): Active
- Activity [19]: 19%
- Activity [20]: 23%
- Activity (HCT-116 [21]): Active
- Activity (U2OS [22]): 1%
- Kd [23]: 1900 nM
- Activity (U2OS [24]): Dose-Dependent Effect
- Activity (TERT-RPE1): Toxic
